Measured values from paper PMC3034734 (Chemistry & biology, 2009).
Changes are numbered by the printed parent chain. Where two headings read alike, the source gives them in different places.

What was measured:
purified MGL = purified MGL (Rattus norvegicus, UniProt Q8R431); type: biochemical
[1] = tested on: rat brain diacylglycerol lipase; assay: DGL activity in rat brain homogenates; type: biochemical; conditions: in vitro, Table S1
rat ABHD12 = molecular target: T1, rat ABHD12 (Rattus norvegicus, UniProt Q6AYT7); assay: ABHD12 activity assay; type: biochemical; conditions: in vitro
T1 sequence (Q6AYT7 1-398): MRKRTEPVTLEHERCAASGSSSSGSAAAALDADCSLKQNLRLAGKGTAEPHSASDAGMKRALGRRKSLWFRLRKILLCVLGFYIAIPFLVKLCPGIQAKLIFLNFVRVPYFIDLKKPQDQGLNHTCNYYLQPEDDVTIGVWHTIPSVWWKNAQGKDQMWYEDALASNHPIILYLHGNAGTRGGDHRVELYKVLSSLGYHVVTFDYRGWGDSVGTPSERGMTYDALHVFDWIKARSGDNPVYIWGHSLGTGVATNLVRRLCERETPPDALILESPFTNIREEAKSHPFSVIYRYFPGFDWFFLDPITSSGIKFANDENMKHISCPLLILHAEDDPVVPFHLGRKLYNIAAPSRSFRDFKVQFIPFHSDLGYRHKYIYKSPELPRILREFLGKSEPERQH
In short: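 Rat full-length ABHD12 (V5-tagged) transiently expressed in HeLa cells, harvested at 48 h, and homogenised in 50 mM Tris-Cl pH 8.0 with 0.32 M sucrose. Modified MGL assay run at pH 7.5 with 3 μg protein per reaction for 30 min at 37°C. Samples extracted; product (m/z 281) quantified by negative-ion ESI LC/MS in SIM mode against heptadecanoic acid standard.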

rat ABHD6 = molecular target: T2, rat ABHD6 (Rattus norvegicus, UniProt Q5XI64); assay: ABHD6 activity assay; type: biochemical
T2 sequence (Q5XI64 1-337): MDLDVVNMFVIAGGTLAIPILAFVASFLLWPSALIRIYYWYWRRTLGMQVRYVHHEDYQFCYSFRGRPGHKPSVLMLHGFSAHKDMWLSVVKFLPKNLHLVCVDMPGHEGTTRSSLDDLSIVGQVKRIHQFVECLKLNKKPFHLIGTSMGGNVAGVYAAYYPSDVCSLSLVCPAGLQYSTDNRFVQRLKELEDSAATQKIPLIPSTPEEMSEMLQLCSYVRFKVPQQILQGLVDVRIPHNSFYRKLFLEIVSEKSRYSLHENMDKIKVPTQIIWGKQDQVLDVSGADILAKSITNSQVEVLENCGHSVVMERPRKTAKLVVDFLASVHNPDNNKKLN

[2] = tested on: primary cultures of rat cortical neurons; assay: 2-AG and PEA levels in primary cultures of rat cortical neurons; type: cell-based
rat brain FAAH = molecular target: T3, rat brain FAAH (Rattus norvegicus, UniProt P97612); assay: FAAH activity in rat brain homogenates; type: biochemical; conditions: in vitro, Table S1
T3 sequence (P97612 1-579): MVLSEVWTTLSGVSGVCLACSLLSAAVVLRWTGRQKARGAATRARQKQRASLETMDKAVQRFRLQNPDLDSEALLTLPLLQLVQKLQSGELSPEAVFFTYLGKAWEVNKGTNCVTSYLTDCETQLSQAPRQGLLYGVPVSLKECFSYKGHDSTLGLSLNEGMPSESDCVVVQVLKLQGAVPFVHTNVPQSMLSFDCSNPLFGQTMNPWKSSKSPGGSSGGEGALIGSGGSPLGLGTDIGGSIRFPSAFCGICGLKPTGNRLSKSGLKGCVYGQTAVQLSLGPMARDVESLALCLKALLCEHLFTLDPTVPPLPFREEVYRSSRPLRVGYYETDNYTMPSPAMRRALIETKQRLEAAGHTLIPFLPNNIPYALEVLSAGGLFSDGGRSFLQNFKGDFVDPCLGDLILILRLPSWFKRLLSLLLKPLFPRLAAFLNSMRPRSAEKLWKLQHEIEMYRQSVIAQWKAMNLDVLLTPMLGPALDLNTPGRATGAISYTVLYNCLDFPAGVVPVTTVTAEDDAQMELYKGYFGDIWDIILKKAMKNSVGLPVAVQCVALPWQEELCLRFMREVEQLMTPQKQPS

MGL Cys32 mutant = molecular target: T4, MGL Cys32 mutant (Rattus norvegicus, UniProt Q8R431, C32G); assay: Inhibition of MGL Cys32 mutant; type: biochemical; conditions: data not shown
T4 sequence (Q8R431 1-303 C32G): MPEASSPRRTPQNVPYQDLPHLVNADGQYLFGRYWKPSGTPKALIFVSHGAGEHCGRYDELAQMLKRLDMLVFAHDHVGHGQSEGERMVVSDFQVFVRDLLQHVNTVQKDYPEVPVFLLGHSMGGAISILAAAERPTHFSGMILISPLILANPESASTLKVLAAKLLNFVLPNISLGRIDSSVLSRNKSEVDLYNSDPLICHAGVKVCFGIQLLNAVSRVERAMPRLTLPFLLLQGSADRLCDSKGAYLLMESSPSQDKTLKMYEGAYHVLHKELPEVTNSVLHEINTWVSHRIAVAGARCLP

[3] = molecular target: T5, rat recombinant N-acylethanolamide acid amidase (Rattus norvegicus, UniProt Q5KTC7); assay: NAAA activity assay; type: biochemical; conditions: in vitro, Table S1
T5 sequence (Q5KTC7 131-362 limits assumed): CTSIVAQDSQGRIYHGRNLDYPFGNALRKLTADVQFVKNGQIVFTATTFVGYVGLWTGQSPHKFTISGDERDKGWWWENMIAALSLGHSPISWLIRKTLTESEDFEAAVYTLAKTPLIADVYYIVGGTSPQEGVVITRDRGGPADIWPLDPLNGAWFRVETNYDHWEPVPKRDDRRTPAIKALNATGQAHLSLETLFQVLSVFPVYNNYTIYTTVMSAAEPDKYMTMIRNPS
T5 sequence (Q5KTC7 34-130 limits assumed): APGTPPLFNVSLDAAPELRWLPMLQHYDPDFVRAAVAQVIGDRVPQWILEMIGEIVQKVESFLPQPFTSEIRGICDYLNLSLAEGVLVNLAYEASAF
In short: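 Rat NAAA (Flag-tagged) from stably transfected HEK293 cells (G418 0.3 mg/ml), prepared by sonication, differential centrifugation, freeze-thaw and 105,000 × g supernatant. 50 μM heptadecenoylethanolamide incubated with 10 μg protein in 50 mM sodium phosphate pH 5.0, 0.1% Triton X-100, 3 mM DTT, 30 min at 37°C. Stopped with cold methanol containing heptadecanoic acid; product (m/z 267) measured by LC/MS SIM.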

MGL C201G mutant = molecular target: T6, MGL C201G mutant (Rattus norvegicus, UniProt Q8R431, C201G); assay: Inhibition of MGL C201G mutant in HeLa cell extracts; type: biochemical
T6 sequence (Q8R431 1-303 C201G): T4 sequence (Q8R431 1-303 C32G) with G32C, C201G

MGL C208G mutant = molecular target: T7, MGL C208G mutant (Rattus norvegicus, UniProt Q8R431, C208G); assay: Inhibition of MGL C208G mutant in HeLa cell extracts; type: biochemical
T7 sequence (Q8R431 1-303 C208G): T4 sequence (Q8R431 1-303 C32G) with G32C, C208G

[4] = molecular target: T8, non-purified HeLa MGL (wild-type) (Rattus norvegicus, UniProt Q8R431); assay: Inhibition of non-purified MGL; type: biochemical
T8 sequence (Q8R431 1-303): T4 sequence (Q8R431 1-303 C32G) with G32C

non-purified HeLa MGL = molecular target: T9, non-purified HeLa MGL (Rattus norvegicus, UniProt Q8R431); assay: Michaelis-Menten kinetic analysis of the MGL reaction; type: biochemical; conditions: for Vmax of MGL in presence of inhibitor: vehicle 200±20; for Mechanism of MGL inhibition: from rapid dilution and kinetic experiments
T9 sequence (Q8R431 1-303): T4 sequence (Q8R431 1-303 C32G) with G32C

[5] = molecular target: T10, purified recombinant rat MGL (Rattus norvegicus, UniProt Q8R431); assay: Inhibition of purified recombinant MGL; type: biochemical
T10 sequence (Q8R431 1-303): T4 sequence (Q8R431 1-303 C32G) with G32C

[6] = IC50, inhibition of non-purified MGL, cell lysates of MGL-transfected HeLa cells
[7] = IC50, wild-type MGL in HeLa cell extracts, wt control of the mutational analysis

Chain of purified MGL (Q8R431 whole entry): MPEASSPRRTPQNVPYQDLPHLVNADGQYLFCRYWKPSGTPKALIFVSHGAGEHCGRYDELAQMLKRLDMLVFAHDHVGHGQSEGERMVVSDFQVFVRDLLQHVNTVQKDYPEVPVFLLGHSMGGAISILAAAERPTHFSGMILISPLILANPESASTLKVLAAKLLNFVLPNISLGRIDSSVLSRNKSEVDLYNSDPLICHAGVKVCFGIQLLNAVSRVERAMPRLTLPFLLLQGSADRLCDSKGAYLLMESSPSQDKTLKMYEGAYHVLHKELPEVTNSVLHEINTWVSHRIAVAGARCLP

SMILES: COC(=O)[C@]1(C)CC[C@]2(C)CC[C@]3(C)C4=CC=C5C(=CC(=O)C(O)=C5C)[C@]4(C)CC[C@@]3(C)[C@@H]2C1 [Pristimerin]
- Time-course of MGL inhibition (purified MGL): almost immediate blockade of MGL activity
- Effect on diacylglycerol lipase activity [1]: no significant effect
- Effect on ABHD12 activity (rat ABHD12): did not affect the activity
- IC50 (rat ABHD6): 0.098 ± 0.008 µM
- Effect on PEA levels ([2]; 1 μM, 30 min): not accompanied by any significant changes
- Cellular 2-AG concentrations ([2]; 1 μM, 30 min, over vehicle-treated neurons): 1.6±0.1 fold change
- Effect on FAAH activity (rat brain FAAH): no significant effect
- Effect of Cys32 mutation on activity of inhibitor (MGL Cys32 mutant): did not influence the activity
- Effect on N-acylethanolamide acid amidase activity [3]: no significant effect
- Effect of Cys201 mutation on inhibitory potency (MGL C201G mutant; C201G vs wt, HeLa cell extracts): without affecting the potency
- IC50 (MGL C208G mutant): 1180 ± 174 nM
- IC50 [4, 6]: 398 ± 68 nM
- IC50 [4, 7]: 350 ± 37 nM
- Vmax of MGL in presence of inhibitor (non-purified HeLa MGL; 100 nM inhibitor): 174 ± 7 pmol/min/µg
- Vmax of MGL in presence of inhibitor (non-purified HeLa MGL; 300 nM inhibitor): 104 ± 7 pmol/min/µg
- Vmax of MGL in presence of inhibitor (non-purified HeLa MGL; 500 nM inhibitor): 51 ± 18 pmol/min/µg
- Mechanism of MGL inhibition (non-purified HeLa MGL): rapid, reversible and non-competitive

SMILES: CCCCC/C=C\C/C=C\C/C=C\C/C=C\CCCCN1C(=O)C=CC1=O [N-arachidonylmaleimide, reference compound]
- Effect on 2-AG levels [2]: increased
- Effect on PEA levels [2]: increased

SMILES: Cc1c(O)c(O)cc2c1CC=C1[C@@]2(C)CC[C@@]2(C)[C@@H]3C[C@](C)(C(=O)O)CC[C@]3(C)CC[C@]12C [Dihydrocelastrol]
- IC50 [5]: 15 ± 4 µM

SMILES: COC(=O)[C@]1(C)CC[C@]2(C)CC[C@]3(C)C4=CCc5c(cc(O)c(O)c5C)[C@]4(C)CC[C@@]3(C)[C@@H]2C1 [Pristimerol]
- IC50 [5]: 4 ± 0.5 µM

SMILES: CC(C)=CCC[C@@H](C)[C@@H]1CC[C@]2(C)C3=C(CC[C@@]12C)[C@@]1(C)CC[C@H](O)C(C)(C)[C@@H]1CC3 [euphol]
- IC50 (rat ABHD6): 9 ± 1 µM
- Effect on PEA levels ([2]; 10 μM, 30 min, data not shown): small, non-significant change
- Cellular 2-AG levels ([2]; 10 μM, 30 min, over vehicle-treated neurons): 1.2±0.2 fold change
- Effect of Cys32 mutation on activity of inhibitor (MGL Cys32 mutant): did not influence the activity
- IC50 (MGL C201G mutant): 2600 ± 200 nM
- Effect of Cys208 replacement on concentration-response curve (MGL C208G mutant; C208G vs wt, HeLa cell extracts): no effect
- IC50 [4, 6]: 882 ± 78 nM
- IC50 [4, 7]: 513 ± 9 nM
- Mechanism of MGL inhibition (non-purified HeLa MGL): reversible and non-competitive

SMILES: CC(=O)Oc1cc2c(c(C)c1OC(C)=O)CC=C1[C@@]2(C)CC[C@@]2(C)C3C[C@](C)(C(=O)O)CC[C@]3(C)CC[C@]12C (some centres unmarked) [Dihydrocelastryl Diacetate]
- IC50 ([5]; read-out: IC50, inhibition of purified recombinant MGL): 15 ± 3 µM

SMILES: CC1=C(O)C(=O)C=C2C1=CC=C1[C@@]2(C)CC[C@@]2(C)[C@@H]3C[C@](C)(C(=O)O)CC[C@]3(C)CC[C@]12C [Celastrol]
- IC50 [5]: 1.6 ± 0.4 µM
